Data on nine molecules can be found in ChEMBL document CHEMBL1795201, “Substituted N-aryl-6-pyrimidinones: a new class of potent, selective, and orally active p38 MAP kinase inhibitors” (Bioorg Med Chem Lett, 2011).

Values after ≈ are worked out from the molar mass of the structure shown.

A short description of data set [1]: Clearance in rat at 0.2 mg/kg, iv. The data set is classed as ADME, organism-based. Set-up: dose 0.2 mg/kg, route intravenous. The note with it: in vivo.
Data set [2] in a line: Lipophilicity, log P of the compound. The note with it: octanol/water. The data set is classed as physicochemical.
The nature of data set [3]: Metabolic stability in rat liver microsomes at 2 uM after 45 mins by LC-MS analysis in presence of NADPH. The data set is classed as ADME, Microsome. Conditions: read-out: Stability. The procedure, abridged: (§1)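 Test compound at 2 μM incubated with liver microsomes (human or rat), NADPH and buffer at 37 °C for 45 min; samples processed by precipitation, then LC-MS measured percent parent compound remaining.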

A short description of data set [4]: Metabolic stability in human liver microsomes at 2 uM after 45 mins by LC-MS analysis in presence of NADPH. The data set is classed as ADME, Microsome. Conditions: read-out: Stability. A digest of the protocol: as §1
The nature of data set [5]: Apparent permeability in human Caco2 cells. The note with it: Caco-2. The data set is classed as ADME, cell-based.
Data set [6] is described as follows: Half life in rat at 0.2 mg/kg, iv. The data set is classed as ADME, organism-based. Set-up: dose 0.2 mg/kg, route intravenous. The note with it: in vivo.
Data set [7] in a line: Oral bioavailability in rat at 5 mg/kg administered as suspension. The data set is classed as ADME, organism-based. Conditions: in vivo. The procedure, abridged: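 Rats dosed orally at 5 mpk with compound given as a suspension; bioavailability reported as oral BA (suspension).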
Data set [8] can be described thus: Volume of distribution at steady state in dog at 1 mg/kg, iv. The data set is classed as ADME, organism-based, Canis lupus familiaris. Set-up: dose 1 mg/kg, route intravenous. The note with it: in vivo, read-out: Vdss.
A short description of data set [9]: Volume of distribution at steady state in rat at 0.2 mg/kg, iv. The data set is classed as ADME, organism-based. Conditions: in vivo, read-out: Vdss. On the set-up: dose 0.2 mg/kg, route intravenous.
Data set [10] is described as follows: Oral bioavailability in rat at 0.2 mg/kg. The data set is classed as ADME, organism-based. The note with it: in vivo.
The nature of data set [11]: Aqueous solubility of the compound in crystalline form at pH 6.5. The data set is classed as physicochemical. Conditions: aqueous medium. A digest of the protocol:
(§2)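 Aqueous solubility measured at pH 6.5, expressed in µg/mL.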

A short description of data set [12]: Clearance in dog at 1 mg/kg, iv. Conditions: in vivo. On the set-up: dose 1 mg/kg, route intravenous. The data set is classed as ADME, organism-based, Canis lupus familiaris.
Data set [13] in a line: Oral bioavailability in dog at 1 mg/kg. Conditions: in vivo. The data set is classed as ADME, organism-based, Canis lupus familiaris.
The nature of data set [14]: Half life in dog at 1 mg/kg, iv. The data set is classed as ADME, organism-based, Canis lupus familiaris. On the set-up: dose 1 mg/kg, route intravenous. The note with it: in vivo.
A short description of data set [15]: Aqueous solubility of the compound in amorphous form at pH 6.5. The data set is classed as physicochemical. The procedure, abridged: as §2
[16] abbreviates: aqueous medium, read-out: solubility.

Turning to `Cc1ccc(C(=O)NCCO)cc1-n1cnc(OCc2ccc(F)cc2F)c(Cl)c1=O`, the clearance in data set [1] came to 0.191 L/h/kg; in [12], 0.0954 L/h/kg. The molecule further yielded a logP in [2] of 1.65. The remaining at 0.75 h, 2 µM in data set [3] worked out at 97%; in data set [4] it was 99%. In addition, in [5], the apparent permeability (Papp) was 79.9 nm/s. Also, the half-life in data set [6] was 6.5 h; in data set [14] it was 8.7 h. The figures for the bioavailability in data set [7], in [10] and in data set [13] were 99%, 99% and 67%, respectively. Also, the Vd in data set [8] stood at 0.986 L/kg; in data set [9] it was 1.32 L/kg. Further, the solubility in data set [11] was found to be 0.023 mg/mL (≈ 51.1 µM); in data set [15] (setting [16]) it was 0.051 mg/mL (≈ 113 µM).
Take `Cc1ccc(C(=O)NCC(N)=O)cc1-n1cnc(OCc2ccc(F)cc2F)c(Cl)c1=O`: the remaining at 0.75 h, 2 µM in data set [3] and in data set [4] was 100% each time. Also, in data set [15] (setting [16]), the solubility is 0.014 mg/mL (≈ 30.2 µM).
As for `Cc1ccc(C(=O)NC[C@@H](O)CO)cc1-n1cnc(OCc2ccc(F)cc2F)c(Cl)c1=O`, the values for the remaining at 0.75 h, 2 µM in data set [3] and in data set [4] were 100% and 97%, respectively. Besides, in [15] (setting [16]), the solubility turned out to be 0.163 mg/mL (≈ 340 µM).
For the molecule `Cc1ccc(C(=O)NC[C@H](C)CO)cc1-n1cnc(OCc2ccc(F)cc2F)c(Cl)c1=O`, the remaining at 0.75 h, 2 µM in data set [3] was determined as 85%; in data set [4], 96%. Besides, the solubility in data set [15] (setting [16]) was 0.094 mg/mL (≈ 197 µM).
Turning to `Cc1ccc(C(=O)N[C@H](C)C(N)=O)cc1-n1cnc(OCc2ccc(F)cc2F)c(Cl)c1=O`, the remaining at 0.75 h, 2 µM in data set [3] stood at 72%; in [4], 77%. In addition, the solubility in data set [15] (setting [16]) was found to be 0.147 mg/mL (≈ 308 µM).
In the case of `Cc1ccc(C(=O)NCCO)cc1-n1cnc(OCc2ccc(F)cc2F)c(C)c1=O`, the remaining at 0.75 h, 2 µM in data set [3] came to 99%; in data set [4], 84%. In data set [15] (setting [16]), the solubility is 0.028 mg/mL (≈ 65.2 µM).
Consider `CCc1c(OCc2ccc(F)cc2F)ncn(-c2cc(C(=O)NCCO)ccc2C)c1=O`, for which the remaining at 0.75 h, 2 µM in data set [3] came to 92%; in [4] it was 76%. In addition, the solubility in data set [15] (setting [16]) stood at 0.02 mg/mL (≈ 45.1 µM).
On to `Cc1ccc(C(=O)NCCO)cc1-n1cnc(OCc2ccc(F)cc2F)c(Br)c1=O`, for which the solubility entry in [15] (buffer) was “Insoluble”.
Take `CNC(=O)c1ccc(C)c(-n2c(C)cc(OCc3ccc(F)cc3F)c(Br)c2=O)c1` [PH-797804]: in [2], the logP was determined as 3.35. In addition, in data set [5], the Papp was 159 nm/s. The molecule further had a bioavailability in data set [7] of 9.3%. For the same molecule, the concentration in solution in data set [11] (solubility) was 0.01 mg/mL (≈ 21 µM).
